Activity calls are given as the source filed them. The rule behind the calls is not given here.
How the values were obtained:
Format in all cases: cell-based
[1] = molecular target: T1, Toll-like receptor 7 (Homo sapiens) (UniProt Q9NYK1); experiment: Agonist activity at TLR7 in human PBMC assessed as induction of plasmacytoid dendritic cell maturation by measuring CD86 level at 0.1 uM after 6 hrs by flow cytometry
T1 sequence (whole entry): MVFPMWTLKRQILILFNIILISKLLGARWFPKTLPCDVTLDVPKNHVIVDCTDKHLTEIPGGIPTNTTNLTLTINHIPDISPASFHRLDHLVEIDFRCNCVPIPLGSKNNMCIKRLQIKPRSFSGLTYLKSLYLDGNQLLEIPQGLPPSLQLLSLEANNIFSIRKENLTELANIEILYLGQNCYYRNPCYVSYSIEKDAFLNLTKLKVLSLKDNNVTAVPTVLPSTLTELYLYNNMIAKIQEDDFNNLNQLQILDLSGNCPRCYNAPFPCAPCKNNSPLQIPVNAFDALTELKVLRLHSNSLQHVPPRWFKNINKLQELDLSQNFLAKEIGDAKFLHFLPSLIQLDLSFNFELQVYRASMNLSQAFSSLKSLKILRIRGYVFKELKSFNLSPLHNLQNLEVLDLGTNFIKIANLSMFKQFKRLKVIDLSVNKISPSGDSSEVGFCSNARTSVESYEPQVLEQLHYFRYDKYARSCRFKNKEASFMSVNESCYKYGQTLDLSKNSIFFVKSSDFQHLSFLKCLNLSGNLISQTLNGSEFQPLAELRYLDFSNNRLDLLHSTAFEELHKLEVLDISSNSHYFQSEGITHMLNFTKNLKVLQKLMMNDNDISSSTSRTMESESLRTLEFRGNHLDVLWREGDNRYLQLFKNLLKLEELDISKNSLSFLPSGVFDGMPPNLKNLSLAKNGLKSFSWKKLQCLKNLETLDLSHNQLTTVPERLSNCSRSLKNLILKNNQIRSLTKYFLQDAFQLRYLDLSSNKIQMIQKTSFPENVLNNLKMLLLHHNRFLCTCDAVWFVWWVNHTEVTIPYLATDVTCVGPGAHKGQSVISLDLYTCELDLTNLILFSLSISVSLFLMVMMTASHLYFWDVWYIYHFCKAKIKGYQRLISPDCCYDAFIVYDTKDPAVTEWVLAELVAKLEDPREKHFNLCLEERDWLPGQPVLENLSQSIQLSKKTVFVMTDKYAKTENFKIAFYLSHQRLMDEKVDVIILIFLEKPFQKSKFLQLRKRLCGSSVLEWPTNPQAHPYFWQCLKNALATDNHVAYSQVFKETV
Procedure, shortened: (§1)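 hPBMCs stimulated 6 h at a single 0.1 μM dose; HLA-DR, MHC-I, CD80 and CD86 on mDCs and pDCs measured by flow cytometry, expressed as fold change versus unstimulated cells. Mean ± SD of three independent experiments in three different donors.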

[2] = molecular target: T1, Toll-like receptor 7 (Homo sapiens); experiment: Agonist activity at TLR7 in human PBMC assessed as induction of plasmacytoid dendritic cell maturation by measuring HLA-DR level at 0.1 uM after 6 hrs by flow cytometry; procedure, shortened: as §1
[3] = molecular target: T1, Toll-like receptor 7 (Homo sapiens); experiment: Agonist activity at TLR7 in human PBMC assessed as induction of plasmacytoid dendritic cell maturation by measuring CD80 level at 0.1 uM after 6 hrs by flow cytometry; procedure, shortened: as §1
[4] = molecular target: Toll-like receptor 3 (Homo sapiens) (UniProt O15455); experiment: Agonist activity at human TLR3 expressed in HEK293 cells by SEAP reporter gene assay
Chain of Toll-like receptor 3 (Homo sapiens) (O15455 whole entry): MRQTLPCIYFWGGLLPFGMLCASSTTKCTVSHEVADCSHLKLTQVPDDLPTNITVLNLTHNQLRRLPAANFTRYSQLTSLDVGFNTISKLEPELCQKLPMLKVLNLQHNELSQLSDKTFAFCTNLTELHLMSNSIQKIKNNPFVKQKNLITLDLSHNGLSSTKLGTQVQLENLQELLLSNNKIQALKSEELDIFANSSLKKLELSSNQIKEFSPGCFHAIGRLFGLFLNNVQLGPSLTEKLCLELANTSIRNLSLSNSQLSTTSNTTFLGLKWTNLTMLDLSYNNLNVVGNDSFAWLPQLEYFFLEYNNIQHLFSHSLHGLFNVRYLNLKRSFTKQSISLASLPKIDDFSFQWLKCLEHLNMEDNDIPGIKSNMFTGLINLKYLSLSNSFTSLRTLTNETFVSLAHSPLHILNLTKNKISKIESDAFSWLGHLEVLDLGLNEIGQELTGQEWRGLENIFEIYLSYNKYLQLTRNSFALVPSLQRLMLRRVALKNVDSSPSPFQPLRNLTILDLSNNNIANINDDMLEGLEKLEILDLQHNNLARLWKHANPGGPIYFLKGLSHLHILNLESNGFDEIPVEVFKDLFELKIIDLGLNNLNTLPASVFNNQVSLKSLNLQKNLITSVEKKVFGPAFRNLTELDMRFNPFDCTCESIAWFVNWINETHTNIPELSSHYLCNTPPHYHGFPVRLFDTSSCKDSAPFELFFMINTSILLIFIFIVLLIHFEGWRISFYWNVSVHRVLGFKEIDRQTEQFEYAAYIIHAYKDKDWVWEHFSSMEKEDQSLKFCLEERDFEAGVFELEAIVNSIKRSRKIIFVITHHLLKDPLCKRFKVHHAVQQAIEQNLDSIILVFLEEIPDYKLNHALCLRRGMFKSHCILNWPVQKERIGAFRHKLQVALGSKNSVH

[5] = molecular target: T2, Toll-like receptor 8 (Homo sapiens) (UniProt Q9NR97); experiment: Agonist activity at TLR8 in human PBMC assessed as induction of myeloid dendritic cell maturation by measuring CD86 level at 0.1 uM after 6 hrs by flow cytometry; procedure, shortened: as §1
T2 sequence (whole entry): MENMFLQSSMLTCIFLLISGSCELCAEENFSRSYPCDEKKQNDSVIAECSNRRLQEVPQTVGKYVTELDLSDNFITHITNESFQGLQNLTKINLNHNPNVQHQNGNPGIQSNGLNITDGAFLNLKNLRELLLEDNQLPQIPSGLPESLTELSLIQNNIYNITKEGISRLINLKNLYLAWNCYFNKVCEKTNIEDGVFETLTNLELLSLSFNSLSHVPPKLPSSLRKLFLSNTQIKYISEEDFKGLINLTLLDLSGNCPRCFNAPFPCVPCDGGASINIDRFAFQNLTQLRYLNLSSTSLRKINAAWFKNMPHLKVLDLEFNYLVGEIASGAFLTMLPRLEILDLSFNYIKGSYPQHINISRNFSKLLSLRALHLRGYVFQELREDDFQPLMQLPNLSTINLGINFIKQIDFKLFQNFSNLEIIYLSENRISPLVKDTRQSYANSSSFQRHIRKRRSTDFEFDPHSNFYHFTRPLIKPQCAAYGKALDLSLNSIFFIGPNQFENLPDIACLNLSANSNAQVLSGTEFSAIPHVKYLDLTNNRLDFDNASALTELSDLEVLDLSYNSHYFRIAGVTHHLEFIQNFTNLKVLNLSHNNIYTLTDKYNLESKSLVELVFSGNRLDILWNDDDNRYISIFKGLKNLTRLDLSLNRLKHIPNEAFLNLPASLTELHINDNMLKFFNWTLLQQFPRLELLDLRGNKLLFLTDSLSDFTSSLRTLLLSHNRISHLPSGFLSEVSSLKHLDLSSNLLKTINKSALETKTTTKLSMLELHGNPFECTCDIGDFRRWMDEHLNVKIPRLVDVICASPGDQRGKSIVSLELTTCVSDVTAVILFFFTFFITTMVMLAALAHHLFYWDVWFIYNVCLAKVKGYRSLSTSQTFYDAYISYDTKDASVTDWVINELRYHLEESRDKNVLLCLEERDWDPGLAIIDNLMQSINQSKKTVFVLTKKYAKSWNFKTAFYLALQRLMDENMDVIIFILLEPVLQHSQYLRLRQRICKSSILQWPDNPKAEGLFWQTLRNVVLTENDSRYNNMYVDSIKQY

[6] = molecular target: T2, Toll-like receptor 8 (Homo sapiens); experiment: Agonist activity at TLR8 in human PBMC assessed as induction of myeloid dendritic cell maturation by measuring MHC-1 level at 0.1 uM after 6 hrs by flow cytometry; procedure, shortened: as §1
[7] = molecular target: T1, Toll-like receptor 7 (Homo sapiens); experiment: Agonist activity at TLR7 in human PBMC assessed as induction of plasmacytoid dendritic cell maturation by measuring MHC-1 level at 0.1 uM after 6 hrs by flow cytometry; procedure, shortened: as §1
[8] = molecular target: T2, Toll-like receptor 8 (Homo sapiens); experiment: Agonist activity at TLR8 in human PBMC assessed as induction of myeloid dendritic cell maturation by measuring HLA-DR level at 0.1 uM after 6 hrs by flow cytometry; procedure, shortened: as §1

Activity [1]: inactive
Activity [2]: inactive
Activity [3]: inactive
Activity [4]: inactive
Activity [5]: inactive
Activity [6]: inactive
Activity [7]: inactive
Activity [8]: inactive
SMILES: Nc1nc(OCCCCO)nc2c1[nH]c(=O)n2CC1CCNCC1
